A short description of series [1]: melting temperature; fluorescence melt of hairpins on a sequencing array, two-state fit, raised by 9.35 °C to match UV melts. As to conditions: sodium 0.088 M. The method, boiled down: (§1)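 Library hairpins on a sequenced MiSeq flow cell carried annealed Cy3 and quencher oligos, and their Cy3 fluorescence was imaged in 50 mM Na-HEPES pH 8.0 with 25 mM NaCl, in 2.5 °C steps up to 60 °C. Signals were normalised to Cy3 before quenching and to control constructs. Melting temperature and folding enthalpy were obtained from bootstrapped two-state fits, combined by inverse-variance weighting across four replicates, and the fitted temperatures were then raised by 9.35 °C to match UV melts.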

Series [2] is described as follows: folding enthalpy; higher = less favourable; fluorescence melt of hairpins on a sequencing array, two-state fit. As to conditions: sodium 0.088 M. The method, boiled down: as §1

Turning to GATACTGGAAACAGCATC (((.(((....))).))), in series [1], the Tm came out at 34.2 °C. Moreover, in series [2], the folding enthalpy was -27.5 kcal/mol.
For the sequence GATACTGGAAACAGTGTC ((.((((....)))).)), in series [1], the Tm was 44.7 °C. Also, in series [2], the folding enthalpy was -25.9 kcal/mol.
The corresponding values for GATAGAGAAATCTATC ((((((....)))))) are 36.8 °C and -21.5 kcal/mol.
The corresponding values for GATAGCCGAAAGGCAATC (((.(((....))).))) are 46 °C and -19.1 kcal/mol.
On to GATAGCGGAAACGTTATC ((((.((....)).)))), for which the Tm in series [1] was 42.3 °C. Also, the folding enthalpy in series [2] was -34.8 kcal/mol.
The corresponding values for GATAGCGGAAACGTTGTC ((.(.((....)).).)) are 27.5 °C and -16.1 kcal/mol.
For GATAGGAAACTATC (((((....))))), in that order: 40.2 °C and -15.4 kcal/mol.
For GATAGGACGAAAGTCATC (((..(((....)))))), in that order: 25.2 °C and -7.28 kcal/mol.
In the case of GATAGGCGAAAGCCATC (((.(((....)))))), the Tm in series [1] worked out at 40.3 °C. The folding enthalpy in series [2] was -12.6 kcal/mol.
As for GATAGGGAAACCTATC ((((((....)))))), in series [1], the Tm turned out to be 47.6 °C. Besides, the folding enthalpy in series [2] is -34.7 kcal/mol.
For GATAGGGGAAACCCCATC (((.(((....))).))), in that order: 35.6 °C and -16.9 kcal/mol.
Regarding GATAGGGGAAACCCTATC (((((((....))))))), in series [1], the Tm was determined as 54.9 °C. For the same sequence, the folding enthalpy in series [2] was -42 kcal/mol.
With GATATACGAAAGTACATC (((.(((....))).))), the Tm in series [1] worked out at 30.5 °C. The folding enthalpy in series [2] is -27.2 kcal/mol.
With GATATACGAAAGTAGATC (((.(((....))).))), in series [1], the Tm was determined as 44.1 °C. Further, the folding enthalpy in series [2] is -31.1 kcal/mol.
For GATATGCGAAAGCAAATC (((.(((....))).))), in that order: 40.1 °C and -24.3 kcal/mol.
Consider GATATGCGAAAGCACATC (((.(((....))).))), for which the Tm in series [1] came out at 39.3 °C. For the same sequence, the folding enthalpy in series [2] was -19.1 kcal/mol.
With GATATGGCGAAAGCCATC (((..(((....)))))), in series [1], the Tm came to 34.2 °C. In series [2], the folding enthalpy is -7.03 kcal/mol.
As to GATCAAAAGATTGATC ((((((....)))))), the Tm in series [1] turned out to be 33.3 °C. The folding enthalpy in series [2] is -20.6 kcal/mol.
For the sequence GATCAAACGATTGATC ((((((....)))))), the Tm in series [1] is 39.9 °C. Moreover, the folding enthalpy in series [2] is -25.3 kcal/mol.
For GATCAAACGGTTGATC ((((((....)))))), in that order: 44.2 °C and -36 kcal/mol.
With GATCAAACGTTTGATC ((((((....)))))), in series [1], the Tm is 51 °C. For the same sequence, the folding enthalpy in series [2] was -41.4 kcal/mol.
The corresponding values for GATCAAACTCTTGATC ((((((....)))))) are 40.5 °C and -33.9 kcal/mol.
GATCAAACTTTGATC ((((((...)))))): the Tm in series [1] was 41.9 °C. Moreover, the folding enthalpy in series [2] is -31.6 kcal/mol.
The corresponding values for GATCAAAGCCTTGATC ((((((....)))))) are 44.1 °C and -28.4 kcal/mol.
As to GATCAAAGGTTGATC ((((((...)))))), the Tm in series [1] was determined as 40 °C. For the same sequence, the folding enthalpy in series [2] was -27.2 kcal/mol.
For GATCAAAGTTTGATC ((((((...)))))), in that order: 42.7 °C and -27.1 kcal/mol.
Take GATCAAATAGTTGATC ((((((....)))))): the Tm in series [1] worked out at 37.9 °C. The folding enthalpy in series [2] is -29.5 kcal/mol.
Take GATCAAATATTTGATC ((((((....)))))): in series [1], the Tm worked out at 47.1 °C. The folding enthalpy in series [2] was -48.2 kcal/mol.
For GATCAAATCCTTGATC ((((((....)))))), in that order: 42.1 °C and -35.8 kcal/mol.
As to GATCAAATCGTTGATC ((((((....)))))), in series [1], the Tm is 42.4 °C. Also, the folding enthalpy in series [2] is -30.6 kcal/mol.
For GATCAAATCTTTGATC ((((((....)))))), in that order: 47.7 °C and -30.3 kcal/mol.
For the sequence GATCAAATGATTGATC ((((((....)))))), in series [1], the Tm came to 35.8 °C. The folding enthalpy in series [2] is -26.2 kcal/mol.
For GATCAAATGTTGATC ((((((...)))))), in that order: 41.2 °C and -26.6 kcal/mol.
For GATCAAATTTTTGATC ((((((....)))))), in that order: 47.7 °C and -39 kcal/mol.
Take GATCAACACTTTGATC ((((((....)))))): the Tm in series [1] was 47.6 °C. For the same sequence, the folding enthalpy in series [2] was -37.8 kcal/mol.
Take GATCAACAGTTTGATC ((((((....)))))): the Tm in series [1] worked out at 41.3 °C. Further, the folding enthalpy in series [2] is -31.2 kcal/mol.
The corresponding values for GATCAACCAGTTGATC ((((((....)))))) are 50.4 °C and -41.9 kcal/mol.

(Values after the array DNA melting data of Ke et al. (doi:10.1101/2024.01.08.574731).)
